Experimental data as given in ChEMBL document CHEMBL2029237, “Melanin-concentrating hormone receptor 1 antagonists. Synthesis and structure-activity relationships of novel 3-(aminomethyl)quinolines” (J Med Chem, 2012).
≈ marks a conversion by molar mass, not a printed value.

Tests used:
[1] = target: T1, 5-hydroxytryptamine receptor 2C (Homo sapiens, UniProt P28335); assay: Displacement of [3H]mesulergine from human 5HT2C receptor expressed in CHO cells after 1 hr by scintillation counting; format: cell-based
T1 sequence (P28335 whole entry): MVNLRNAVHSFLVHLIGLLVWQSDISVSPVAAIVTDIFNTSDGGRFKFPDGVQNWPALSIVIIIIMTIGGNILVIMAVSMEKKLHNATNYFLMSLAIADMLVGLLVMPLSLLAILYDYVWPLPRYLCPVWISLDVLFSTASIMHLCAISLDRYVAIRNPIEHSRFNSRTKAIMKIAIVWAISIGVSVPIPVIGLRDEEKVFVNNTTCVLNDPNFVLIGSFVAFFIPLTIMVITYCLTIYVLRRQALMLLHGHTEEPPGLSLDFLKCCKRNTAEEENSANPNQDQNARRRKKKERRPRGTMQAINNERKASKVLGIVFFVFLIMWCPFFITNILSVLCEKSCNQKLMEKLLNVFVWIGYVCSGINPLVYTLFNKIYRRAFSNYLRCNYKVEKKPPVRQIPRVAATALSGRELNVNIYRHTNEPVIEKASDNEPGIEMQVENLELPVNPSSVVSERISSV
Method in brief: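 Membranes from CHO cells stably expressing human 5-HT2c incubated 1 h at room temperature with [3H]mesulergine and compound at various concentrations. Terminated by GF/C filtration, filter radioactivity counted by scintillation. IC50 from one experiment in duplicate.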

[2] = target: T2, Melanin-concentrating hormone receptor 1 (Homo sapiens, UniProt Q99705); assay: Displacement of [125I]MCH from human MCHR1 expressed in CHO cells after 1 hr by scintillation counting; format: cell-based
Method in brief: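 CHO cell membranes stably expressing human or rat MCHR1 incubated 1 h at room temperature with [125I]MCH(4−19) and compound at various concentrations. Filtration through GF/C glass filters, bound radioactivity counted by scintillation. IC50 from one experiment in duplicate.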

[3] = target: T2, Melanin-concentrating hormone receptor 1; assay: Antagonist activity at human MCHR1 expressed in CHO cells assessed as inhibition of MCH-induced [3H]arachidonic acid release […] by liquid scintillation counting; format: functional, cell-based; conditions: in the assay text read “45 mins” for “16 hrs”
Method in brief: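 Human MCHR1-CHO cells seeded at 50 000/well, cultured 1 day, then loaded with [3H]arachidonic acid (0.2 μCi/well) for 16 h. Washed with DMEM containing 20 mM HEPES pH 7.4 and 0.2% BSA. Compound preincubated 30 min at 37 °C, MCH added, 45 min incubation, medium radioactivity by liquid scintillation.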

[4] = Solubility of the compound in JP2 solution at 10 mM; format: physicochemical
Method in brief: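 The 10 mM DMSO solution of compound was added to JP2 until opalescence appeared.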

T2 sequence (Q99705 whole entry): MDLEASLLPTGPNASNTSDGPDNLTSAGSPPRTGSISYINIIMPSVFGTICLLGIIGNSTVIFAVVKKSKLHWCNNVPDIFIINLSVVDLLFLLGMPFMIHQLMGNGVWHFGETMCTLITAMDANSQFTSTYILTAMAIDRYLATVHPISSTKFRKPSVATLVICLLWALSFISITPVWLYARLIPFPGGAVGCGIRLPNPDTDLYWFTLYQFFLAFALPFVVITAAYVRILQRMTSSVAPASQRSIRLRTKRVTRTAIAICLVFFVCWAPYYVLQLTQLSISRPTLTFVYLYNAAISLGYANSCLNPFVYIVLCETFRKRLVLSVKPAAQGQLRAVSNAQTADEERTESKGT

Row | Structure (SMILES) | IC50 [1] [nM] | IC50 [2] [nM] | IC50 [3] [nM] | solubility [4] [µg/mL]
1 | Cc1c(NC(=O)c2ccc(-c3ccc(Cl)cc3)cc2)ccc2cc(CN3CCCC3)cnc12 | > 1000 | 0.36 | 7.6 | 
2 | Cc1ccc(-c2ccc(C(=O)Nc3ccc4cc(CN5CCCC5)cnc4c3)cn2)cc1 | 570 | 18 |  | 
3 | O=C(Nc1cc2ncc(CN3CCCC3)cc2cc1F)c1ccc(-c2ccc(F)cc2)cc1 | 280 | 1.4 | 8.4 | 
4 | COc1ccc(-c2ccc(C(=O)Nc3ccc4cc(CN5CCCC5)cnc4c3C)cc2)cc1 | > 1000 | 0.53 | 4.3 | 
5 | COc1ccc(-c2ccc(C(=O)Nc3ccc4cc(CN5CCCC5)cnc4c3)cn2)cc1 |  | 26 |  | 
6 | Cc1ccc(-c2ccc(C(=O)Nc3ccc4cc(CN5CCCC5)cnc4c3C)cc2)cc1 | 540 | 1 | 11 | 
7 | O=C(Nc1ccc2cc(CN3CCCC3)cnc2c1)c1ccc(-c2ccc(F)cc2)cc1 | 160 | 2.8 | 9.2 | 1.5 (≈ 3.53 µM)
8 | O=C(Nc1ccc2cc(CN3CCCC3)ccc2c1)c1ccc(-c2ccc(F)cc2)cc1 | 120 | 0.76 | 9 | 0.11 (≈ 0.259 µM)
9 | O=C(Nc1ccc2c(c1)OCC(CN1CCCC1)=C2)c1ccc(-c2ccc(F)cc2)cc1 | 3.1 | 0.91 | 10 | 0.17 (≈ 0.397 µM)

More lines, now with the values ahead:

Row | IC50 [1] [nM] | IC50 [2] [nM] | IC50 [3] [nM] | solubility [4] [µg/mL] | Structure (SMILES)
10 | 310 | 13 |  |  | O=C(Nc1ccc2cc(CN3CCCC3)cnc2c1)c1ccc(-c2ccccc2)cc1
11 |  | 35 |  |  | O=C(Nc1ccc2cc(CN3CCCC3)cnc2c1)N1CCC(c2ccc(F)cc2)CC1
12 |  | 100 |  |  | O=C(Nc1ccc2cc(CN3CCCC3)cnc2c1)N1CCC(c2ccccc2)CC1
13 | 830 | 25 |  |  | O=C(Nc1ccc2cc(CN3CCCC3)cnc2c1)c1ccc(-c2ccc(F)cc2)nc1
14 |  | 73 |  |  | O=C(Nc1ccc2cc(CN3CCCC3)cnc2c1)c1ccc(-c2ccccc2)nc1
15 | 930 | 4.1 | 14 |  | O=C(Nc1ccc2cc(CN3CCCC3)cnc2c1)c1ccc(-c2ccc(Cl)cc2)nc1
16 | 55 | 6.6 |  |  | O=C(Nc1ccc2cc(CN3CCCC3)cnc2c1)N1CCC(c2ccc(Cl)cc2)CC1
